Assay results reported in ChEMBL document CHEMBL1949525, “Boranophosphate isoster controls P2Y-receptor subtype selectivity and metabolic stability of dinucleoside polyphosphate analogues” (J Med Chem, 2012).
Active and inactive are the calls of the source. The rule behind the calls is not given here.

How the values were obtained:
[1] = Stability of the compound assessed as human e-NPP1-mediated hydrolysis at pH 8.5 after 20 mins by HPLC analysis; format: ADME; conditions: buffer, pH 8.5, 20 min
Summary of the method: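 Human NPP1 preparation preincubated 3 min at 37 °C in 1 mM CaCl2, 200 mM NaCl, 10 mM KCl, 100 mM Tris, pH 8.5. Started with 0.2 mM dinucleotide solution (added volume) and stopped after 20 min in ice-cold perchloric acid. Neutralised with KOH, then NMP formation followed by HPLC. Percent substrate hydrolysed is the mean of two experiments run in triplicate.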

[2] = Stability of the compound assessed as human e-NPP3-mediated compound hydrolysis by HPLC analysis; format: ADME
[3] = Chemical stability of the compound at pH mimicking gastric juice acidity; format: physicochemical; conditions: simulated gi fluid
[4] = Chemical stability of the compound at physiological conditions; format: physicochemical
[5] = Selectivity ratio of EC50 for rat P2Y purinoceptor 6 receptor to EC50 for turkey P2Y purinoceptor 1 receptor
Summary of the method: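 1321N1 astrocytoma cells lacking endogenous P2Y receptors, stably transfected with turkey P2Y1, human P2Y2, human P2Y4 or rat P2Y6, grown in DMEM with 5% FBS, penicillin/streptomycin and 500 µg/mL G-418. Fura-2-loaded cell suspensions were exposed at 37 °C in 10 mM Hepes-buffered saline, pH 7.4, with 1 mM CaCl2 and 1 mM MgCl2. Peak [Ca2+]i rise by dual-excitation spectrofluorometry across concentrations; EC50 from curve fits; three experiments on separate days per subtype.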

[6] = target: P2Y purinoceptor 1 (Meleagris gallopavo) (UniProt P49652); assay: Antagonist activity at turkey P2Y purinoceptor 1 expressed in human 1321N1 cells assessed as inhibition of 2-Sme-ADP-induced increase in intracellular calcium concentration by spectrofluorimetry; format: functional, cell-based
Sequence of P2Y purinoceptor 1 (Meleagris gallopavo) (P49652 whole entry): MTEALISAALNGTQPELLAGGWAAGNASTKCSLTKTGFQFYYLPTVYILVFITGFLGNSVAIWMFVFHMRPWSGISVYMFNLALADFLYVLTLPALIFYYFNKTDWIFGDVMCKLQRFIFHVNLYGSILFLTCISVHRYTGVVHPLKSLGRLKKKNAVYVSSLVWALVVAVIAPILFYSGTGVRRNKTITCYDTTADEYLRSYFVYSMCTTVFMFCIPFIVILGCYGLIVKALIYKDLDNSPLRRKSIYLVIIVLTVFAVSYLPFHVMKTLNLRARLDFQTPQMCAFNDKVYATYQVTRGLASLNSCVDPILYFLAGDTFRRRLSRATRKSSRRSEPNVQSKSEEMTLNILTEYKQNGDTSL
Summary of the method: (§1)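 Fura-2-loaded 1321N1 transfectants (turkey P2Y1, human P2Y2/P2Y4, rat P2Y6) in Hepes-buffered saline, pH 7.4, at 37 °C. Analogues were tested against equimolar reference agonist: 2-MeS-ADP for P2Y1, UTP for P2Y2/4, UDP for P2Y6. Blockade of the [Ca2+]i rise was followed by dual-excitation spectrofluorometry.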

P2Y purinoceptor 2 [7] = target: T1, P2Y purinoceptor 2 (Homo sapiens, UniProt P41231); assay: Antagonist activity at human P2Y purinoceptor 2 expressed in human 1321N1 cells assessed as inhibition of UTP-induced increase in intracellular calcium concentration by spectrofluorimetry; format: functional, cell-based; summary of the method: as §1
T1 sequence (P41231 whole entry): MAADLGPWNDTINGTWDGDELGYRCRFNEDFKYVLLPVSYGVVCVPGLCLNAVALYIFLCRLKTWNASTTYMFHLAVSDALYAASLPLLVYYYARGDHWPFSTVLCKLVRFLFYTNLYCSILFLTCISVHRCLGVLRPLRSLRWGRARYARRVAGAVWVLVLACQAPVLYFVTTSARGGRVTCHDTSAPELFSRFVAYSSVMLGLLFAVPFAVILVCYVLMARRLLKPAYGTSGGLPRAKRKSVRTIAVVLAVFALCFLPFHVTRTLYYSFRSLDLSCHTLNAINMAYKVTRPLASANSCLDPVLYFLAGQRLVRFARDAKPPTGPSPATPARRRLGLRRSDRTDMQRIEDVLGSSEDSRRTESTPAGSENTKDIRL

P2Y purinoceptor 4 = P2Y purinoceptor 4 (Homo sapiens, UniProt P51582); assay: Antagonist activity at human P2Y purinoceptor 4 expressed in human 1321N1 cells assessed as inhibition of UTP-induced increase in intracellular calcium concentration by spectrofluorimetry; format: functional, cell-based; summary of the method: as §1
Sequence of P2Y purinoceptor 4 (P51582 whole entry): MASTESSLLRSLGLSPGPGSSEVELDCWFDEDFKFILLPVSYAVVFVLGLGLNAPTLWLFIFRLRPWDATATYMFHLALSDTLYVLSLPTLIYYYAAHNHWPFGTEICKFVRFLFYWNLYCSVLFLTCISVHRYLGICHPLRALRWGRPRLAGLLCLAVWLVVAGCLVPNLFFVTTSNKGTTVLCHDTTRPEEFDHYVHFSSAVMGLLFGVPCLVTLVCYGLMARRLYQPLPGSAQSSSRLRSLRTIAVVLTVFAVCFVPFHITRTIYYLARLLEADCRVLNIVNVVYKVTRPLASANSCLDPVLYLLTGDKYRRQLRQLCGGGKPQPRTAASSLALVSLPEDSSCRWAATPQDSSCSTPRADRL

[8] = target: P2Y purinoceptor 6 (Rattus norvegicus) (UniProt Q63371); assay: Antagonist activity at rat P2Y purinoceptor 6 expressed in human 1321N1 cells assessed as inhibition of UDP-induced increase in intracellular calcium concentration by spectrofluorimetry; format: functional, cell-based; summary of the method: as §1
Sequence of P2Y purinoceptor 6 (Rattus norvegicus) (Q63371 whole entry): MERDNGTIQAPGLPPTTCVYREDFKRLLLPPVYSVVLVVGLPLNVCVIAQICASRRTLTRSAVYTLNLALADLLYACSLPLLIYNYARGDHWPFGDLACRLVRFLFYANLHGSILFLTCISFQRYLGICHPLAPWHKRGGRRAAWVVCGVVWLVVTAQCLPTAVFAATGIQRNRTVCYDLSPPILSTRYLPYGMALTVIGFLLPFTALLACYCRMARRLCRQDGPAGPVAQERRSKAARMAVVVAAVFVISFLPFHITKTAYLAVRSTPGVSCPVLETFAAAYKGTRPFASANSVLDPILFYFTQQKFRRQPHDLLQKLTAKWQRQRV

[9] = target: P2Y purinoceptor 6 (Rattus norvegicus) (UniProt Q63371); assay: Agonist activity at rat P2Y purinoceptor 6 expressed in human 1321N1 cells assessed as increase in intracellular calcium concentration at 100 uM by spectrofluorimetry; format: functional, cell-based
[10] = target: P2Y purinoceptor 1 (Meleagris gallopavo) (UniProt P49652); assay: Agonist activity at turkey P2Y purinoceptor 1 expressed in human 1321N1 cells assessed as increase in intracellular calcium concentration at 100 uM by spectrofluorimetry; format: functional, cell-based
P2Y purinoceptor 2 [11] = target: T1, P2Y purinoceptor 2; assay: Agonist activity at human P2Y purinoceptor 2 expressed in human 1321N1 cells assessed as increase in intracellular calcium concentration at 100 uM by spectrofluorimetry; format: functional, cell-based

SMILES | Stability [1] | Stability [2] | Stability [3] | Stability [4] | Ratio EC50 [5] | Activity [6] | Activity (P2Y purinoceptor 2 [7]) | Activity (P2Y purinoceptor 4) | Activity [8] | Activity [9] | Activity [10] | Activity (P2Y purinoceptor 2 [11])
BP(=O)(OP(=O)(O)OC[C@H]1O[C@@H](n2cnc3c(N)ncnc32)[C@H](O)[C@@H]1O)OP(=O)(O)OC[C@H]1O[C@@H](n2cnc3c(N)ncnc32)[C@H](O)[C@@H]1O.CCCCN(CCCC)CCCC.CCCCN(CCCC)CCCC.CCCCN(CCCC)CCCC | Stable | Stable | Stable | Stable |  |  |  |  |  |  |  | 
BP(=O)(OP(=O)(O)OC[C@H]1O[C@@H](n2cnc3c(N)ncnc32)[C@H](O)[C@@H]1O)OP(=O)(O)OP(=O)(O)OC[C@H]1O[C@@H](n2ccc(=O)[nH]c2=O)[C@H](O)[C@@H]1O.CCCCN(CCCC)CCCC.CCCCN(CCCC)CCCC.CCCCN(CCCC)CCCC.CCCCN(CCCC)CCCC (mixture of isomers) |  |  |  |  | 42 |  |  |  |  |  |  | 
BP(=O)(OP(=O)(O)OC[C@H]1O[C@@H](n2cnc3c(N)ncnc32)[C@H](O)[C@@H]1O)OP(=O)(O)OP(=O)(O)OC[C@H]1O[C@@H](n2cnc3c(N)ncnc32)[C@H](O)[C@@H]1O.CCCCN(CCCC)CCCC.CCCCN(CCCC)CCCC.CCCCN(CCCC)CCCC.CCCCN(CCCC)CCCC (stereo in doubt; 6A) |  |  |  |  |  | inactive | inactive | inactive | inactive | Active |  | 
BP(=O)(OP(=O)(O)OC[C@H]1O[C@@H](n2cnc3c(N)ncnc32)[C@H](O)[C@@H]1O)OP(=O)(O)OP(=O)(O)OC[C@H]1O[C@@H](n2cnc3c(N)ncnc32)[C@H](O)[C@@H]1O.CCCCN(CCCC)CCCC.CCCCN(CCCC)CCCC.CCCCN(CCCC)CCCC.CCCCN(CCCC)CCCC (stereo in doubt; 6B) |  |  |  |  |  | inactive | inactive | inactive | inactive | Active |  | 
BP(=O)(OP(=O)(O)OC[C@H]1O[C@@H](n2ccc(=O)[nH]c2=O)[C@H](O)[C@@H]1O)OP(=O)(O)OP(=O)(O)OC[C@H]1O[C@@H](n2ccc(=O)[nH]c2=O)[C@H](O)[C@@H]1O.CCCCN(CCCC)CCCC.CCCCN(CCCC)CCCC.CCCCN(CCCC)CCCC.CCCCN(CCCC)CCCC (stereo in doubt; 7A) |  |  |  |  |  | inactive | inactive | inactive | inactive |  | Active | Active
BP(=O)(OC[C@H]1O[C@@H](n2ccc(=O)[nH]c2=O)[C@H](O)[C@@H]1O)OP(=O)(O)OP(=O)(O)OP(=O)(O)OC[C@H]1O[C@@H](n2ccc(=O)[nH]c2=O)[C@H](O)[C@@H]1O.CCCCN(CCCC)CCCC.CCCCN(CCCC)CCCC.CCCCN(CCCC)CCCC.CCCCN(CCCC)CCCC (stereo in doubt; 13A) |  |  |  |  |  | inactive | inactive | inactive | inactive |  |  | Active
